The target in experiment [1] is T1, Dual specificity tyrosine-phosphorylation-regulated kinase 1A (Homo sapiens, UniProt Q13627). Kind of experiment: Stabilization of DYRK1A in human U251 cell lysate at 10 uM preincubated for 1 hr followed by incubation at 40 to 70 degreeC for 3 mins by cellular thermal shift assay.
Experiment [2] has as its target T2, Dual specificity protein kinase CLK1 (Homo sapiens, UniProt P49759). Kind of experiment: Stabilization of CLK1 in human U251 cell lysate at 10 uM preincubated for 1 hr followed by incubation at 40 to 70 degreeC for 3 mins by cellular thermal shift assay.
Target sequence in this assay (P49759 whole entry, looked up): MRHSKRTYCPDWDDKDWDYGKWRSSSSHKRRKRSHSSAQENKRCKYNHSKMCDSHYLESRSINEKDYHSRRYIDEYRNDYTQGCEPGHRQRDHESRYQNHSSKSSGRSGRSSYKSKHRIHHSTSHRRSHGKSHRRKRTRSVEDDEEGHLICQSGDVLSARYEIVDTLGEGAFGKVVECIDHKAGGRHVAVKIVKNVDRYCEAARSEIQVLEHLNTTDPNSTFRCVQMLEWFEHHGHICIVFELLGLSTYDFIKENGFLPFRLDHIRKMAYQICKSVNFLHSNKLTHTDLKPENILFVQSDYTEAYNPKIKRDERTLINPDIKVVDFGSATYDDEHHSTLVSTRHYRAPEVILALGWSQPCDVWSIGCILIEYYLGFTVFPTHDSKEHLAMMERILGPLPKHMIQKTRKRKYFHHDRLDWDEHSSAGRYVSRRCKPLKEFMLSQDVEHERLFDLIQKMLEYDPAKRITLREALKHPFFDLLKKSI
In experiment [3] the test system is A 172. Kind of experiment: Antiinvasive activity in human A172 cells assessed as velocity of invasion at 10 uM measured up to 20 hrs by matrigel assay (reference value: 2659 to 3047 micrometer/hr). The format is functional.
In experiment [4] the test system is U-251. Kind of experiment: Antiinvasive activity in human U251 cells measured up to 20 hrs by matrigel assay. The format is functional, cell-based.
A short description of experiment [5]: Cytotoxicity against patient-derived JK2 cells assessed as reduction in cell viability after 3 days by Alamar blue assay. Particulars: Homo sapiens, JK2, 72 h. Format: functional, cell-based. The gist of the method:
(§1)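 The patient-derived glioblastoma lines were grown as stem cells under defined conditions to keep the phenotype and genotype of the resected tumours. Viability after treatment was read with Alamar blue.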

The subject of experiment [6] is A 172. Description: Antiinvasive activity in human A172 cells assessed as velocity of invasion at 5 uM measured up to 20 hrs by matrigel assay (reference value: 2659 to 3047 micrometer/hr). The format is functional.
Experiment [7] in a line: Antimigratory activity in patient-derived RN1 cells assessed as velocity of migration at 10 uM measured up to 20 hrs by wound scratch assay (reference value: 937 to 1174 micrometer/hr). The format is functional, Homo sapiens. The gist of the method: (§2)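 Wound-healing migration assay: cell movement across the wound is measured as velocity (µm/h). Compounds were tested at 0, 1.0, 5.0 and 10.0 µM. Values are mean ± SEM of 3 independent experiments.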

The test system of experiment [8] is A 172. Kind of experiment: Antimigratory activity in human A172 cells assessed as velocity of migration at 1 uM measured up to 20 hrs by wound scratch assay (reference value: 2650 to 3123 micrometer/hr). Format: functional. The method in brief: as §2
The target in experiment [9] is T3, Dual specificity tyrosine-phosphorylation-regulated kinase 1B (Homo sapiens, UniProt Q9Y463). Kind of experiment: Stabilization of DYRK1B in human U251 cell lysate at 10 uM preincubated for 1 hr followed by incubation at 40 to 70 degreeC for 3 mins by cellular thermal shift assay.
Target sequence in this assay (Q9Y463 whole entry, looked up): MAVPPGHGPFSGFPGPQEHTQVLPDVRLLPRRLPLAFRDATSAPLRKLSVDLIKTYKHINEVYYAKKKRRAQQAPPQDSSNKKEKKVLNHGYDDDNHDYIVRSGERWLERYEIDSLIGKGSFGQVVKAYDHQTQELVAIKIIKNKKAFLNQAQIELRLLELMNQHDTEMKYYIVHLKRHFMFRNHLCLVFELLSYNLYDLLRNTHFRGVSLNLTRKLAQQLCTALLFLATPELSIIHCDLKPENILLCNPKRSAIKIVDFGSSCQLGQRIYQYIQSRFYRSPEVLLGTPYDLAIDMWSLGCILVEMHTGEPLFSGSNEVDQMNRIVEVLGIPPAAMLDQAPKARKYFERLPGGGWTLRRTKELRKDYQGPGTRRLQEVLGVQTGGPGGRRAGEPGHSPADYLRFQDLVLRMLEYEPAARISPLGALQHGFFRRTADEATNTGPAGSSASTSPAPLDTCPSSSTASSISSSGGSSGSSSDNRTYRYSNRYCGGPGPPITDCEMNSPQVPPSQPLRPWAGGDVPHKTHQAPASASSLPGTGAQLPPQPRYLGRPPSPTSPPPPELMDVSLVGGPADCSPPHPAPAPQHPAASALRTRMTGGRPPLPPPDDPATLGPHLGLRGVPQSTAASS
Experiment [10] can be described thus: Cytotoxicity against patient-derived SJH1 cells assessed as reduction in cell viability after 3 days by Alamar blue assay. Particulars: Homo sapiens, SJH1, 72 h. Format: functional, cell-based. The method in brief:
as §1
Background: Alamar Blue is a resazurin reagent that responds to reducing activity.

Experiment [11] in a line: Antimigratory activity in patient-derived RN1 cells assessed as velocity of migration at 1 uM measured up to 20 hrs by wound scratch assay (reference value: 937 to 1174 micrometer/hr). Format: functional, Homo sapiens. The method in brief: as §2
Experiment [12] deals with T1, Dual specificity tyrosine-phosphorylation-regulated kinase 1A. Description: Inhibition of DYRK1A (unknown origin) using woodtide as substrate after 10 mins in presence of [gamma-33P]ATP by microbeta scintillation counting.
For experiment [13], the target named is T2, Dual specificity protein kinase CLK1. Description: Inhibition of CLK1 (unknown origin) using KKGRSRSRSRSRSR as substrate after 40 mins in presence of [gamma-33P]ATP by microbeta scintillation counting. The gist of the method: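 CLK1 was assayed with RS peptide substrate at 100 µM ATP.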
Target sequence in this assay (P49759 whole entry): as the sequence (P49759 whole entry, looked up) above
Experiment [14] relates to U-251. Description: Cytotoxicity against human U251 cells assessed as reduction in cell viability after 3 days by Alamar blue assay. The format is functional, cell-based. The conditions noted are these: U-251, 72 h.
The target of experiment [15] is T3, Dual specificity tyrosine-phosphorylation-regulated kinase 1B. Kind of experiment: Inhibition of DYRK1B (unknown origin) using woodtide as substrate after 40 mins in presence of [gamma-33P]ATP by microbeta scintillation counting.
Target sequence in this assay (Q9Y463 whole entry): as the sequence (Q9Y463 whole entry, looked up) above
In experiment [16] the target is Mitogen-activated protein kinase 14 (Homo sapiens) (UniProt Q16539). Kind of experiment: Stabilization of MAPK p38alpha in human U251 cell lysate at 10 uM preincubated for 1 hr followed by incubation at 40 to 70 degreeC for 3 mins by cellular thermal shift assay.
Chain of Mitogen-activated protein kinase 14 (Homo sapiens) (Q16539 whole entry): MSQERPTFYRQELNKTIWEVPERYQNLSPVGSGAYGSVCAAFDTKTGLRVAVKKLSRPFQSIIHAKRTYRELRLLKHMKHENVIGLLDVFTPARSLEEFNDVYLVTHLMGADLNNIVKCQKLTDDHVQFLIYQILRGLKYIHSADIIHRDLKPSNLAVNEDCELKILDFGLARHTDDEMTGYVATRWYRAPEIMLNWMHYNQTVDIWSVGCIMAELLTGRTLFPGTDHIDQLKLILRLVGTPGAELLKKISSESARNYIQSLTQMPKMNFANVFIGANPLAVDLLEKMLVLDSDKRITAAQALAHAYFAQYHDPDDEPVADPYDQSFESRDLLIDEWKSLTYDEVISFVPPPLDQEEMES

One compound from ChEMBL document CHEMBL4007420, “Structural Optimization and Pharmacological Evaluation of Inhibitors Targeting Dual-Specificity Tyrosine Phosphorylation-Regulated Kinases (DYRK) and CDC-like kinases (CLK) in Glioblastoma” (J Med Chem, 2017) can be followed below.

pEC50, pIC50: −log10 of the molar value. Active and inactive are the calls of the source. No cut-off for these calls is given here.

By pEC50 is commonly meant −log10 of the EC50, conventionally taken in molar units. Usually pIC50 stands for −log10 of the IC50, conventionally taken in molar units. Regarding `Nc1ccc(-c2cnc3[nH]cc(-c4ccc(O)cc4)c3c2)cc1`, the outcome in experiment [1], in experiment [2] and in experiment [9] was Active. The Activity in experiment [3] was 714 um/hr; in experiment [6] it was 1538 um/hr; in experiment [7], 208 um/hr; in experiment [8], 2828 um/hr; in experiment [11], 355 um/hr. Besides, in experiment [4], the inhibition entry was “Dose-dependent effect”. For the same compound, the pEC50 is 5.10 in experiment [5], 5.49 in [10] and 5.34 to 5.80 in [14]. In addition, the pIC50 in experiment [12] was 7.37; in [13] it was 7.47; in [15], 7.49. Also, the result in experiment [16] was inactive.
